Reference: ChEMBL document CHEMBL4219242, “Furoxans (Oxadiazole-4 N-oxides) with Attenuated Reactivity are Neuroprotective, Cross the Blood Brain Barrier, and Improve Passive Avoidance Memory” (J Med Chem, 2018)
Active and inactive are the calls of the source.

Assays:
[1] = Thiol reactivity of the compound in pH 7.4 PBS buffer at 250 uM after 2 to 12 hrs by HPLC-PDA analysis; format: physicochemical; settings: pH 7.4, 250 µM
In short: (§1)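 Compound (250 μM) or N-ethylmaleimide control (250 μM) incubated with or without N-acetylcysteine (5 mM) in 50 mM PBS, pH 7.4, at 37 °C. Aliquots taken at 2 and 12 h were analysed by HPLC-PDA. Peak AUC at each analyte's λmax gave the remaining starting material.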

PC-12 [2] = test: Neuroprotective activity against oxygen glucose deprivation-induced cell death in rat PC12 cells assessed as change in cell viability at 1 uM after 24 hrs by MTT assay relative to control; format: functional
In short: (§2)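 Undifferentiated PC12 cells (passage 12−14), 1 × 10^6 plated overnight in DMEM/F12 with 5% FBS and 5% horse serum. OGD: glucose-free HBSS under argon in an anaerobic chamber, 1.5 h at 37 °C. Reoxygenated in fresh growth medium with compound or DMSO vehicle for 24 h at 37 °C. Viability by MTT (0.5 mg/mL, 4 h), DMSO-solubilised, A540. % change vs vehicle control; mean ± SEM, n=3, triplicate experiments.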

PC-12 [3] = test: Neuroprotective activity against oxygen glucose deprivation-induced cell death in rat PC12 cells assessed as change in cell viability at 10 uM after 24 hrs by MTT assay relative to control; format: functional; in short: as §2
PC-12 [4] = test: Neuroprotective activity against oxygen glucose deprivation-induced cell death in rat PC12 cells assessed as change in cell viability at 25 uM after 24 hrs by MTT assay relative to control; format: functional; in short: as §2
[5] = Drug uptake in cytosol of rat PC12 cells at 25 after 24 hrs under oxygen glucose deprivation condition by LC-MS/MS analysis; format: ADME, subcellular, PC-12
In short: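 After OGD (as in the neuroprotection assay), 1×10^6 PC12 cells were exposed to analyte at 25 μM for 24 h; a non-OGD plate served as control. Medium and cytosolic fractions (HEPES/NP-40 lysis buffer, 15 min at 0 °C, centrifuged) were diluted in 2% formic acid, spiked with the deuterated/nondeuterated partner as internal standard, and analysed by UPLC-MS/MS (MRM). AUCs were normalised to the internal standard.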

[6] = Stability of the compound in pH 7.4 PBS buffer at 250 uM after 2 to 12 hrs in presence of excess free thiols by HPLC-PDA analysis; format: physicochemical; settings: pH 7.4, 250 µM; in short: as §1
PC-12 [7] = test: Cytotoxicity against rat PC12 cells assessed as reduction in cell viability at 50 uM after 24 hrs by MTT assay; format: cell-based; settings: pc-12, 24 h
PC-12 [8] = test: Neuroprotective activity against oxygen glucose deprivation-induced cell death in rat PC12 cells assessed as change in cell viability after 24 hrs by resorufin-dye based assay; format: functional; settings: PC-12, 24 h
In short: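 PC12 cells (undifferentiated, passage 12−14) given OGD for 90 min (glucose-free HBSS, argon, 37 °C), then normoxic growth medium with compound at 0.1, 1, 5, 10, 25 or 50 μM for 24 h. PrestoBlue (10%, 30 min) fluorescence at 560/590 nm. Viability as percent change against vehicle-control mean; control plates without OGD were included.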

PC-12 [9] = test: Neuroprotective activity against oxygen glucose deprivation-induced cell death in rat PC12 cells assessed as reduction in cell viability at 50 uM after 24 hrs by MTT assay; format: functional, cell-based
PC-12 [10] = test: Neuroprotective activity against oxygen glucose deprivation-induced cell death in rat PC12 cells assessed as change in cell viability at 10 to 50 uM after 24 hrs cotreated with sGC inhibitor ODQ by MTT assay; format: functional, cell-based
In short: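 OGD-exposed PC12 cells (90 min glucose-free HBSS under argon, 37 °C) treated for 24 h with compound with or without the sGC inhibitor ODQ (10 μM). MTT viability read-out (0.5 mg/mL, 4 h, A540). Mean ± SEM (n = 3) of duplicate experiments; one-way ANOVA with Dunnett's test against vehicle.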

Mus musculus [11] = test: Reversal of scopolamine-induced memory impairment in C57BL/6 mouse assessed as latency time to enter dark compartment at 20 mg/kg, ip administered 60 to 120 mins prior to training followed by scopolamine challenge 30 mins prior to training measured after 24 hrs (reference value: 63.5 +/- 30 sec); format: functional
In short: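 Male C57BL/6 mice, habituated to confirm photophobia, were given the HCl salt (0.1–20 mg/kg ip in 0.9% NaCl/1% DMSO) 60 or 120 min before training, and scopolamine 1 mg/kg ip 30 min before training. Double-trial step-through training used a 0.5 mA, 3 s shock. Latency to enter the dark side was measured 24 h later (cut-off 300 s). n = 8–9; ANOVA with Dunnett's test.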

[12] = Drug uptake in C57BL/6 mouse plasma at 20 mg/kg, ip or po measured after 1 to 12 hrs by LC-MS/MS analysis; format: ADME, organism-based; settings: in vivo
In short: (§3)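 Male C57BL/6 mice (n = 4 per group) given the HCl salt at 20 mg/kg, either by oral gavage in sesame oil or ip in 0.9% NaCl with 1% DMSO. Sacrificed at 1, 2 or 12 h. Plasma (cardiac puncture, K2EDTA) and forebrain homogenate underwent solid-phase extraction with the d4 internal standard, then LC-MS/MS MRM quantitation against a spiked-brain calibration curve. Concentrations normalised to tissue weight; duplicate LC runs.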

Mus musculus [13] = test: Effect on CREB phosphorylation in C57BL/6 mouse forebrain at 20 mg/kg, ip or po measured after 1 to 12 hrs by ELISA; format: organism-based; settings: in vivo
[14] = Half life in C57BL/6 mouse plasma at 20 mg/kg, ip or po measured after 1 to 12 hrs by LC-MS/MS analysis; format: ADME, organism-based; in short: as §3
[15] = Half life in C57BL/6 mouse brain at 20 mg/kg, ip or po measured after 1 to 12 hrs by LC-MS/MS analysis; format: ADME, organism-based; in short: as §3
[16] = Drug uptake in C57BL/6 mouse brain at 20 mg/kg, ip or po measured after 1 to 12 hrs by LC-MS/MS analysis; format: ADME, organism-based; settings: in vivo; in short: as §3
Mus musculus [17] = test: Effect on CREB phosphorylation in hippocampal tissue of scopolamine-induced C57BL/6 mouse memory deficit model at 20 mg/kg, ip treated for 2 hrs prior to test followed by scopolamine challenge 30 mins prior to test by Western blot analysis; format: organism-based; settings: in vivo
In short: (§4)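 C57BL/6 mice (N = 8 per cohort, blinded) received the HCl salt at 20 mg/kg ip (saline/1% DMSO) or vehicle 2 h before sacrifice, and scopolamine at 1 mg/kg ip or saline 30 min before sacrifice. Hippocampal lysates were run on 10−20% Tris-glycine gels and transferred to PVDF. Blots were probed with pCREB Ser133, CREB, p-ERK1/2 Thr202/Tyr204 and ERK1/2 antibodies, normalised to GAPDH and expressed as phospho:total.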

Mus musculus [18] = test: Effect on Erk phosphorylation in hippocampal tissue of scopolamine-induced C57BL/6 mouse memory deficit model at 20 mg/kg, ip treated for 2 hrs prior to test followed by scopolamine challenge 30 mins prior to test by Western blot analysis; format: organism-based; settings: in vivo; in short: as §4
[19] = Ratio of drug uptake in C57BL/6 mouse brain to plasma at 20 mg/kg, po measured after 1 to 12 hrs by LC-MS/MS analysis; format: ADME, organism-based; settings: read-out: BPR
In short: (§5)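 Brain:plasma ratio taken from forebrain and plasma levels in C57BL/6 mice dosed at 20 mg/kg (ip in saline/1% DMSO or po in sesame oil), sampled at 1, 2 or 12 h. Samples extracted by SPE with the d4 internal standard and measured by LC-MS/MS MRM. Mean ± SEM; routes compared by unpaired t test.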

[20] = Ratio of drug uptake in C57BL/6 mouse brain to plasma at 20 mg/kg, ip measured after 1 to 12 hrs by LC-MS/MS analysis; format: ADME, organism-based; settings: read-out: BPR; in short: as §5

SMILES	Activity (PC-12 [2]) [%]	Activity (PC-12 [3]) [%]	Activity (PC-12 [4]) [%]	also measured
CCN1C(=O)C=CC1=O [N-ETHYLMALEIMIDE]	–	–	–	Drug metabolism [1]: Metabolite_Detected
CC1CCN(Cc2no[n+]([O-])c2-c2ccc(OC(F)F)cc2)CC1	67	61	53	–
CC1CCN(Cc2c(-c3ccc(C(F)(F)F)cc3)no[n+]2[O-])CC1	-9	10	0	–
Cc1ccc(-c2c(CN3CCC(C)CC3)no[n+]2[O-])cc1	22	13	8	–
CC1CCN(Cc2no[n+]([O-])c2-c2ccc(C(F)(F)F)cc2)CC1	2	-16	-22	–
CC1CCN(Cc2c(-c3ccc(OC(F)F)cc3)no[n+]2[O-])CC1	54	86	108	–
CC1CCN(Cc2c(-c3ccccc3)no[n+]2[O-])CC1	9	19	16	–
COc1ccc(-c2c(CN3CCC(C)CC3)no[n+]2[O-])cc1	11	12	5	–
CC1CCN(Cc2no[n+]([O-])c2-c2ccc(Cl)cc2)CC1	-10	19	4	–
CC1CCN(Cc2c(-c3ccc(Br)cc3)no[n+]2[O-])CC1	-7	-2	19	–
CC1CCN(Cc2no[n+]([O-])c2-c2ccc(Br)cc2)CC1	25	77	96	–
CC1CCN(Cc2c(-c3ccc(Cl)cc3)no[n+]2[O-])CC1	35	7	25	–
Cc1ccc(-c2no[n+]([O-])c2CN2CCC(C)CC2)cc1	7	12	10	–
CC1CCN(Cc2c(-c3ccc(F)cc3)no[n+]2[O-])CC1	11	11	5	–
[2H]C1([2H])CC(C)CC([2H])([2H])N1Cc1no[n+]([O-])c1-c1ccc(F)cc1	8	20	7	Drug uptake [5]: Active
CC1CCN(Cc2no[n+]([O-])c2-c2ccccc2)CC1	-21	6	-11	–
[2H]C1([2H])CC(C)CC([2H])([2H])N1Cc1c(-c2ccc(F)cc2)no[n+]1[O-]	11	6	-1	–
COc1ccc(-c2no[n+]([O-])c2CN2CCC(C)CC2)cc1	14	10	-1	–
CC1CCN(Cc2no[n+]([O-])c2-c2ccc(F)cc2)CC1	-3	46	41	Drug uptake [5]: Active; Stability [6]: Stable; Activity (PC-12 [7]): Non-Toxic; EC50 (PC-12 [8]): 1.9 µM; Activity (PC-12 [9]): inactive; Activity (PC-12 [10]): inactive; Time (Mus musculus [11]): 237 s; Drug uptake [12]: Active; Activity (Mus musculus [13]): Non-Toxic; half-life [14]: 1.83 h; half-life [15]: 0.833 h; Drug uptake [16]: Active; Activity (Mus musculus [17]): Non-Toxic; Activity (Mus musculus [18]): Non-Toxic; Kp [19]: 1.49; Kp [20]: 0.68
